The text below walks through data of ChEMBL document CHEMBL4130484, “Identification and optimization of novel 6-acylamino-2-aminoquinolines as potent Hsp90 C-terminal inhibitors” (Eur J Med Chem, 2017).

What is called IC50 is the concentration that gives 50% inhibition. Usually logD stands for lipophilicity at a set pH, counting ionised and neutral species. Low readings indicate lower lipophilicity, high ones higher lipophilicity. What is called solubility is the concentration that dissolves in the medium under given conditions. A high value points to much dissolved substance.

SMILES strings stand for the structures. ≈ marks a conversion by molar mass, not a printed value. Calls of active or inactive are those of the source. The calls are words filed in the database; no cut-off is given here.

In data set [1] the test system is MCF7. Briefly: Growth inhibition of human MCF7 cells at 50 uM incubated for 72 hrs by MTT assay. The class given is functional. Particulars: MCF7, 72 h, read-out: GI. An outline of the steps:
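MTT screen in MCF7 cells at a single concentration of 50 µM; growth inhibition rate recorded.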
In general terms: Tetrazolium assays rely on reduction of a dye to a coloured formazan, in cell work by metabolically active cells.

The subject of data set [2] is MCF7. The data set can be described thus: Antiproliferative activity against human MCF7 cells incubated for 72 hrs by MTT assay. The format is functional, cell-based. Particulars: MCF7, 72 h. An outline of the steps: (§1)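 MTT antiproliferation assay in MCF7 and SKBr3 breast cancer cells; IC50 determined.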
A further data set concerns SK-BR-3. Briefly: Antiproliferative activity against human SKBR3 cells incubated for 72 hrs by MTT assay. The format is functional, cell-based. The following applies: SK-BR-3, 72 h. The method, boiled down:
as §1

The target in data set [3] is T1, Heat shock protein HSP90 (Homo sapiens) (UniProt P07900+P08238). The data set can be described thus: Inhibition of HSP90 C-terminal in human MCF7 cells assessed as reduction in Akt protein expression at 5 to 20 uM incubated for 24 hrs by Western blot method. The format is cell-based. An outline of the steps:
(§2)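 MCF7 cells incubated 24 h with various concentrations, then client protein levels read by Western blot. β-Actin served as loading control. AT13387 (1.0 µM), an N-terminal Hsp90 inhibitor, was the positive control.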

In data set [4] the target is T1, Heat shock protein HSP90 (Homo sapiens). Briefly: Inhibition of HSP90 C-terminal in human MCF7 cells assessed as reduction in ERK protein expression at 5 to 20 uM incubated for 24 hrs by Western blot method. The format is cell-based. An outline of the steps:
as §2

Data set [5] has the same target. Briefly: Inhibition of HSP90 C-terminal in human MCF7 cells assessed as reduction in CDK6 protein expression at 5 to 20 uM incubated for 24 hrs by Western blot method. The format is cell-based. The method, boiled down: as §2
A short description of data set [6]: Distribution coefficient, log D of the compound at pH 7.4. The class given is physicochemical. The following applies: octanol/water. The method, boiled down:
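Log D at pH 7.4 measured on a PULSE platform.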

Data set [7] is described as follows: Intrinsic aqueous solubility of the compound. The class given is physicochemical. An outline of the steps:
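Intrinsic aqueous solubility determined on a Gemini Profiler instrument.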

The nature of data set [8]: Permeability coefficient of the compound at pH 7.4 by double-sink PAMPA. The class given is ADME. The following applies: read-out: permeability. The method, boiled down:
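Double-sink PAMPA at pH 7.4 on a PAMPA Explorer instrument; Pe reported as mean ± SD, n = 3.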
A general note: The PAMPA barrier holds no transporters, so it reflects passive diffusion.

In data set [9] the target is T1, Heat shock protein HSP90 (Homo sapiens). Briefly: Inhibition of HSP90 C-terminal in human MCF7 cells assessed as reduction in Akt protein expression incubated for 24 hrs by Western blot method. The class given is cell-based. The method, boiled down:
as §2
In general terms: Immunoblotting shows a protein as a band on a membrane.

The target is the same in data set [10]. The data set can be described thus: Inhibition of HSP90 C-terminal in human MCF7 cells assessed as reduction in ERK protein expression incubated for 24 hrs by Western blot method. The class given is cell-based. An outline of the steps:
as §2

Data set [11] shares this target. Briefly: Inhibition of HSP90 C-terminal in human MCF7 cells assessed as reduction in CDK6 protein expression incubated for 24 hrs by Western blot method. The format is cell-based. The method, boiled down: as §2
Data set [12] relates to MCF7. The data set can be described thus: Induction of heat shock response in human MCF7 cells assessed as effect on HSP90 protein expression at 1 to 10 uM incubated for 24 hrs by Western blot method. The class given is cell-based. The following applies: mcf7, 24 h. The method, boiled down: as §2
In data set [13] the test system is MCF7. The data set can be described thus: Induction of heat shock response in human MCF7 cells assessed as effect on HSP70 protein expression at 1 to 10 uM incubated for 24 hrs by Western blot method. The following applies: mcf7, 24 h. The format is cell-based. An outline of the steps: as §2
For data set [14], the system named is MCF7. Briefly: Inhibition of cell migration in human MCF7 cells incubated for 24 hrs by wound healing assay. The format is functional, cell-based. An outline of the steps:
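Wound healing in MCF7 cells: the monolayer was scratched with a 200 µL sterile pipette tip, treated 24 h at various concentrations, then imaged.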

The test system of data set [15] is 4T1. Briefly: Antitumor activity against mouse 4T1 cells implanted in BALB/c mouse assessed as inhibition of tumor growth at 10 mg/kg/day, ip for 2 weeks measured every 2 days. The class given is functional. The following applies: 4T1, ip, read-out: TGI. An outline of the steps:
(§3)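 BALB/c mice bearing 4T1 breast tumors were dosed ip daily for 2 weeks with vehicle, 10 or 30 mg/kg, starting once mean tumor volume reached 50 mm³. Tumor diameters were measured every two days; TGI derived.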

For data set [16], the system named is 4T1. Briefly: Antitumor activity against mouse 4T1 cells implanted in BALB/c mouse assessed as inhibition of tumor growth at 30 mg/kg/day, ip for 2 weeks measured every 2 days. Particulars: 4T1, ip, read-out: TGI. The format is functional. An outline of the steps:
as §3

Data set [17] concerns 4T1. Briefly: Antitumor activity against mouse 4T1 cells implanted in BALB/c mouse assessed as inhibition of lung metastasis at 10 mg/kg/day, ip for 2 weeks measured every 2 days by H and E staining. The format is functional, organism-based. An outline of the steps:
(§4)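 4T1 tumor-bearing BALB/c mice were dosed ip daily for 2 weeks with vehicle, 10 or 30 mg/kg, starting at mean tumor volume 50 mm³. Lung tissue was then examined for metastasis.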

Data set [18] concerns 4T1. Briefly: Antitumor activity against mouse 4T1 cells implanted in BALB/c mouse assessed as inhibition of lung metastasis at 30 mg/kg/day, ip for 2 weeks measured every 2 days by H and E staining. The format is functional, organism-based. The method, boiled down: as §4
In data set [19] the test system is Mus musculus. Briefly: Toxicity in BALB/c mouse implanted with mouse 4T1 cells assessed as induction of body weight loss at 10 mg/kg/day, ip for 2 weeks measured every 2 days. The following applies: in vivo. The format is organism-based. An outline of the steps:
(§5)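 4T1 tumor-bearing BALB/c mice were given vehicle, 10 or 30 mg/kg ip daily for 2 weeks from mean tumor volume 50 mm³. Body weight was monitored during treatment.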

The test system of data set [20] is Mus musculus. The data set can be described thus: Toxicity in BALB/c mouse implanted with mouse 4T1 cells assessed as induction of body weight loss at 30 mg/kg/day, ip for 2 weeks measured every 2 days. The format is organism-based. The following applies: in vivo. The method, boiled down: as §5
Data set [21] concerns MCF7. Briefly: Induction of apoptosis in human MCF7 cells assessed as viable cells level at 2.5 uM incubated for 24 hrs by Annexin V-FITC and propidium iodide staining based flow cytometry (reference value: 93.37%). The class given is functional.
In data set [22] the test system is MCF7. The data set can be described thus: Induction of apoptosis in human MCF7 cells assessed as early apoptotic cells level at 2.5 uM incubated for 24 hrs by Annexin V-FITC and propidium iodide staining based flow cytometry (reference value: 1.93%). The class given is functional.
The test system of data set [23] is MCF7. Briefly: Induction of apoptosis in human MCF7 cells assessed as late apoptotic cells level at 2.5 uM incubated for 24 hrs by Annexin V-FITC and propidium iodide staining based flow cytometry (reference value: 4.19%). The format is functional.
For data set [24], the system named is MCF7. Briefly: Induction of apoptosis in human MCF7 cells assessed as necrotic cells level at 2.5 uM incubated for 24 hrs by Annexin V-FITC and propidium iodide staining based flow cytometry (reference value: 0.51%). The format is functional.
The subject of data set [25] is MCF7. Briefly: Induction of apoptosis in human MCF7 cells assessed as viable cells level at 5 uM incubated for 24 hrs by Annexin V-FITC and propidium iodide staining based flow cytometry (reference value: 93.37%). The class given is functional.
Data set [26] has as its system MCF7. Briefly: Induction of apoptosis in human MCF7 cells assessed as early apoptotic cells level at 5 uM incubated for 24 hrs by Annexin V-FITC and propidium iodide staining based flow cytometry (reference value: 1.93%). The format is functional.
Data set [27] relates to MCF7. Briefly: Induction of apoptosis in human MCF7 cells assessed as late apoptotic cells level at 5 uM incubated for 24 hrs by Annexin V-FITC and propidium iodide staining based flow cytometry (reference value: 4.19%). The class given is functional.
Data set [28] has as its system MCF7. The data set can be described thus: Induction of apoptosis in human MCF7 cells assessed as necrotic cells level at 5 uM incubated for 24 hrs by Annexin V-FITC and propidium iodide staining based flow cytometry (reference value: 0.51%). The format is functional.
The test system of data set [29] is MCF7. Briefly: Induction of apoptosis in human MCF7 cells assessed as viable cells level at 10 uM incubated for 24 hrs by Annexin V-FITC and propidium iodide staining based flow cytometry (reference value: 93.37%). The class given is functional.
The subject of data set [30] is MCF7. The data set can be described thus: Induction of apoptosis in human MCF7 cells assessed as early apoptotic cells level at 10 uM incubated for 24 hrs by Annexin V-FITC and propidium iodide staining based flow cytometry (reference value: 1.93%). The format is functional.
The subject of data set [31] is MCF7. The data set can be described thus: Induction of apoptosis in human MCF7 cells assessed as late apoptotic cells level at 10 uM incubated for 24 hrs by Annexin V-FITC and propidium iodide staining based flow cytometry (reference value: 4.19%). The class given is functional.
Data set [32] concerns MCF7. The data set can be described thus: Induction of apoptosis in human MCF7 cells assessed as necrotic cells level at 10 uM incubated for 24 hrs by Annexin V-FITC and propidium iodide staining based flow cytometry (reference value: 0.51%). The class given is functional.

Regarding `CCN(CC)CCOC(=O)c1ccc(NC(=O)C2=CC3C(c4ccccc4F)=NN(C)C3S2)cc1` (configuration not stated), the inhibition of growth at 50 µM with MCF7 [1] was determined as 99.6%. The results for the IC50 with MCF7 [2] and in the data set with SK-BR-3 were 5.38 µM and 4.99 µM, respectively. The inhibition entry in data set [3], in data set [4] and in data set [5] was “inactive” in each case.

As for `Cc1oc2ncn(CC(C)C)c(=O)c2c1C(=O)Nc1ccc(C(=O)NCCN2CCCC2)nc1`, the inhibition of growth at 50 µM with MCF7 [1] was 90.4%. The figures for the half-maximal inhibitory concentration (IC50) in the data set with MCF7 [2] and with SK-BR-3 were 8.41 µM and 8.09 µM, respectively. Further, the inhibition result in data set [3], in [4] and in data set [5] was “inactive” in each case.

With `CCN1CCN(c2cc(C)c3cc(NC(=O)c4cccc(OC)c4)ccc3n2)CC1`, the inhibition of growth at 50 µM with MCF7 [1] stood at 96.9%. Also, the IC50 with MCF7 [2] came out at 4.86 µM; with SK-BR-3, 3.33 µM. Moreover, the inhibition entry in [3], in [4] and in data set [5] was “Active” in each case.

`Cc1cc(NCCN2CCCCC2)nc2ccc(NC(=O)c3ccc(Cl)c(Cl)c3)cc12`: the IC50 in the data set on MCF7 [2] is 1.19 µM; in the data set on SK-BR-3, 1.8 µM. The molecule also registered a logD in data set [6] of 2.72. The molecule also gave a solubility in [7] of 70.8 µg/mL (≈ 155 µM). In [8], the Papp turned out to be 47.3 ×10⁻⁶ cm/s. Besides, the inhibition result (in data set [9]; in [10]; in data set [11]; with MCF7 [14]) was “Dose-dependent effect” in each case. Moreover, the Activity entry in the data set with MCF7 [12] is recorded as “Non-Toxic”; in the data set with MCF7 [13] it was “Non-Toxic”; with Mus musculus [19], “Non-Toxic”; with Mus musculus [20], “Non-Toxic”; in the data set with MCF7 [21], 93.3%; in the data set with MCF7 [22], 1.57%. The Activity in the data set on MCF7 [23] amounted to 4.33%; with MCF7 [24], 0.8%; in the data set with MCF7 [25], 78.86%; in the data set with MCF7 [26], 5.21%; with MCF7 [27], 12.8%; with MCF7 [28], 3.13%. Also, the Activity in the data set on MCF7 [29] was 42.69%; in the data set on MCF7 [30] it was 20.22%; in the data set on MCF7 [31], 31.59%; in the data set with MCF7 [32], 5.5%. For the same molecule, the inhibition in vivo at 10 mg/kg/day in the data set with 4T1 [15] came out at 26%. In addition, the inhibition in vivo at 30 mg/kg/day in the data set on 4T1 [16] came out at 47%. Further, the inhibition entry in the data set on 4T1 [17] and in the data set on 4T1 [18] was “Active” in each case.
